This note sets out measurements from ChEMBL document CHEMBL1141716, “Discovery and optimization of substituted piperidines as potent, selective, CNS-penetrant alpha4beta2 nicotinic acetylcholine receptor potentiators” (Bioorg Med Chem Lett, 2008).

The structures appear in SMILES notation. Active and inactive are the calls of the source. The rule behind the calls is not given here.

Series [1] deals with T1, Neuronal acetylcholine receptor; alpha4/beta2 (Homo sapiens, UniProt P17787+P43681). Put plainly: Activation of human alpha4beta2 nAChR assessed as potentiation of submaximal response to nicotine induced current. Put shortly: (§1)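 Fluorescence-based functional assay; compounds first screened at 10 µM for increase of the fluorescent response to an EC₁₂ concentration of nicotine, actives then run dose–response; EC₅₀ and peak response recorded, efficacy expressed as % of maximal nicotine response; average of n ≥ 2.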

The next series relates to MDR1. Put plainly: Permeability efflux ratio in MDR1 expressing pig LLC-PK1 cells. It is filed as ADME, cell-based, Sus scrofa.
Series [2] has as its target T1, Neuronal acetylcholine receptor; alpha4/beta2. Put plainly: Activation of human alpha4beta2 nAChR assessed as potentiation of submaximal response to […] relative to maximal nicotine response. It is filed as protein-complex assay. The procedure, abridged: as §1
A short description of series [3]: Drug level in Sprague-Dawley rat CSF at 5 mg/kg, ip after 1 hr. Format: ADME, organism-based, Cerebrospinal fluid. Further details: dose 5 mg/kg, route intraperitoneal. The note with it: read-out: Drug uptake. Put shortly: (§2)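 Rats dosed ip at 5 mg/kg in DMSO; sacrificed at 1 h; plasma, brain and CSF collected and drug concentrations measured.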
A short description of series [4]: Plasma concentration in Sprague-Dawley rat at 5 mg/kg, ip after 1 hr. Details: dose 5 mg/kg, route intraperitoneal. It is filed as ADME, organism-based. The procedure, abridged:
as §2

Series [5] can be described thus: Drug level in Sprague-Dawley rat brain at 5 mg/kg, ip after 1 hr. It is filed as ADME, organism-based. Details: dose 5 mg/kg, route intraperitoneal. The note with it: read-out: Drug uptake. The procedure, abridged:
as §2

The target in series [6] is Neuronal acetylcholine receptor; alpha3/beta4 (Homo sapiens, UniProt P30926+P32297). Kind of series: Activation of human alpha3beta4 nAChR assessed as potentiation of submaximal response to nicotine induced current. It is filed as protein-complex assay. The procedure, abridged: as §1
Series [7] has as its target Neuronal acetylcholine receptor; alpha3/beta2 (Homo sapiens, UniProt P17787+P32297). Put plainly: Activation of human alpha3beta2 nAChR assessed as potentiation of submaximal response to nicotine induced current. The procedure, abridged:
as §1

For series [8], the target named is Neuronal acetylcholine receptor; alpha4/beta2 (Rattus norvegicus) (UniProt P09483+P12390). Put plainly: Activation of rat alpha4beta2 nAChR expressed in HEK293 cells assessed as potentiation of acetylcholine-induced current by whole cell patch clamp. Format: cell-based. Put shortly: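 Whole-cell patch-clamp with fast-flow perfusion under physiological ionic conditions; acetylcholine as agonist, holding potential −80 mV; compound also applied alone to check for evoked inward currents.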
For orientation: Patch clamp records ionic current or voltage across a cell membrane.

Series [9] deals with Neuronal acetylcholine receptor subunit alpha-7 (Homo sapiens, UniProt P36544). Kind of series: Activation of human alpha7 nAChR assessed as potentiation of submaximal response to nicotine induced current.
Series [10] has as its target T1, Neuronal acetylcholine receptor; alpha4/beta2. Put plainly: Displacement of [3H]cytisine from human alpha4beta2 nAChR at =>30 uM. It is filed as protein-complex assay.
The target in series [11] is Neuronal acetylcholine receptor; alpha4/beta2 (Rattus norvegicus, UniProt P09483+P12390). Put plainly: Activation of rat alpha4beta2 nAChR by fluorescence assay. Format: protein-complex assay.
Neuronal acetylcholine receptor; alpha4/beta2 (Rattus norvegicus, UniProt P09483+P12390), sequence (P09483 whole entry): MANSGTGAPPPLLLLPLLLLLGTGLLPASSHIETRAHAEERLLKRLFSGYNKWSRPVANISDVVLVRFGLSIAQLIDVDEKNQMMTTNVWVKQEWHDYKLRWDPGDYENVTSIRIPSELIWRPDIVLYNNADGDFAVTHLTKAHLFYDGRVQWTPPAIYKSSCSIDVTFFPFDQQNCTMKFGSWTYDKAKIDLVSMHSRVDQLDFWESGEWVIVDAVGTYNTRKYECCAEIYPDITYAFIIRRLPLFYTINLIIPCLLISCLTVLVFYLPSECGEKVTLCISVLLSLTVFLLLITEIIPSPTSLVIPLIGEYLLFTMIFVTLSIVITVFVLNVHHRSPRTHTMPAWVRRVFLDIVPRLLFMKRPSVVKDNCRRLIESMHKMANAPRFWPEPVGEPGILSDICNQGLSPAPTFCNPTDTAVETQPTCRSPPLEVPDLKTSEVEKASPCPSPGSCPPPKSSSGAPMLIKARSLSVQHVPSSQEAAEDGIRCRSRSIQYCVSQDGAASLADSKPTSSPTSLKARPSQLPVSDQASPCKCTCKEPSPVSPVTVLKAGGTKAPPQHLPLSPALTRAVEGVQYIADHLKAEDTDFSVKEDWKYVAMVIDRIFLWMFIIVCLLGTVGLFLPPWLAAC
Neuronal acetylcholine receptor; alpha4/beta2 (Rattus norvegicus, UniProt P09483+P12390), sequence (P12390 whole entry): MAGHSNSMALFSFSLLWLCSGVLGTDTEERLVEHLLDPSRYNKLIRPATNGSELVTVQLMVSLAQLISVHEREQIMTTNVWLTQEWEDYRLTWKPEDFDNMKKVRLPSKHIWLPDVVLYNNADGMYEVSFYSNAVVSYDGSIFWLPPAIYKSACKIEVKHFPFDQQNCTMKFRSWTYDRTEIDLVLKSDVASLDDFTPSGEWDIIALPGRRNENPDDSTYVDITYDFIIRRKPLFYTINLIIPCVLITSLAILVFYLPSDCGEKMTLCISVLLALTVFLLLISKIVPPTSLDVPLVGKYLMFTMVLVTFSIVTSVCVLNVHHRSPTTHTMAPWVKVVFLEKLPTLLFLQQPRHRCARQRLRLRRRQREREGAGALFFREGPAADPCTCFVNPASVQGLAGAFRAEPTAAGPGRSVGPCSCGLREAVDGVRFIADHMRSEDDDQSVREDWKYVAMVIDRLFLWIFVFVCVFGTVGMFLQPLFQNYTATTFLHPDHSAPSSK

T1 sequence (P17787 whole entry): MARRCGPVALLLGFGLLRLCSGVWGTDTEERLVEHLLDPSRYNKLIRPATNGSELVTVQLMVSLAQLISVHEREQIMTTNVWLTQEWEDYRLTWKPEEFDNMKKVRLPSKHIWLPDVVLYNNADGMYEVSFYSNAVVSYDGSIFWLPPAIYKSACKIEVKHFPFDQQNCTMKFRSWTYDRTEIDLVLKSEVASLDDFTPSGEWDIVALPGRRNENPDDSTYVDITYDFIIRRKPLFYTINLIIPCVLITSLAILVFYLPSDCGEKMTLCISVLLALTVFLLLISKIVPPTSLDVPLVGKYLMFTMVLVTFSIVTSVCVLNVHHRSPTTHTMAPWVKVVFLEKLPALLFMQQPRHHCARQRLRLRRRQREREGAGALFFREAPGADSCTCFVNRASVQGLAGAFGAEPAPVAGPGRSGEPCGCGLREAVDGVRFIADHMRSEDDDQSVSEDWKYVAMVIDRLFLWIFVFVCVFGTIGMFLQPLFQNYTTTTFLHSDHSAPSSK
T1 sequence (P43681 whole entry): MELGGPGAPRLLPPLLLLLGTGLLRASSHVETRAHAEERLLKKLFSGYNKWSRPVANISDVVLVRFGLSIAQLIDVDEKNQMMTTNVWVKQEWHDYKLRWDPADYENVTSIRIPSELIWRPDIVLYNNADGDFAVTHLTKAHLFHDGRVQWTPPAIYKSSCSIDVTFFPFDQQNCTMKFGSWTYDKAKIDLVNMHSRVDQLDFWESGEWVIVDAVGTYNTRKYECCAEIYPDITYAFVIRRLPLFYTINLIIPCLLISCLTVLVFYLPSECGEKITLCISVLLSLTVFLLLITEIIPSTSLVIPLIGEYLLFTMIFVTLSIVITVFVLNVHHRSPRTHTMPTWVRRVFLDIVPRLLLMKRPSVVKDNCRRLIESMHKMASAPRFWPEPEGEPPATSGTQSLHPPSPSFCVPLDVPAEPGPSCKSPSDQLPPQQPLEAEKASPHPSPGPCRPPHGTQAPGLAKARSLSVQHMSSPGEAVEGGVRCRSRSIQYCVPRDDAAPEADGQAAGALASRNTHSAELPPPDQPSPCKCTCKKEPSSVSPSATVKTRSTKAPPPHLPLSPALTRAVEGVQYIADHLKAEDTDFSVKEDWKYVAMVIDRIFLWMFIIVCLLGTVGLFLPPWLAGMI
Neuronal acetylcholine receptor; alpha3/beta4, sequence (P30926 whole entry): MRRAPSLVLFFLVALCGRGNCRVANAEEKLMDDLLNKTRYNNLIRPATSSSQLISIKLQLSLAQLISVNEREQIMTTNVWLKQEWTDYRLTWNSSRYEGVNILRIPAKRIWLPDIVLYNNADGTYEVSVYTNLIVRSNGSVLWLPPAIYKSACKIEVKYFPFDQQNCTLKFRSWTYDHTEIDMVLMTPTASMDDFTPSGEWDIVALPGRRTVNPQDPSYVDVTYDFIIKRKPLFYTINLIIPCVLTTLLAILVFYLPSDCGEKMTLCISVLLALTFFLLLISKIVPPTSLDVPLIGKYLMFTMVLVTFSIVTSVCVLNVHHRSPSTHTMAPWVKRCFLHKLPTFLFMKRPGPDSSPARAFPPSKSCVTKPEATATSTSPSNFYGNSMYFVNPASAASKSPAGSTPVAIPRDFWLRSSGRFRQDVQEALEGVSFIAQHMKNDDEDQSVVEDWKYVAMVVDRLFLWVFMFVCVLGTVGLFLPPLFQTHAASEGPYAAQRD
Neuronal acetylcholine receptor; alpha3/beta4, sequence (P32297 whole entry): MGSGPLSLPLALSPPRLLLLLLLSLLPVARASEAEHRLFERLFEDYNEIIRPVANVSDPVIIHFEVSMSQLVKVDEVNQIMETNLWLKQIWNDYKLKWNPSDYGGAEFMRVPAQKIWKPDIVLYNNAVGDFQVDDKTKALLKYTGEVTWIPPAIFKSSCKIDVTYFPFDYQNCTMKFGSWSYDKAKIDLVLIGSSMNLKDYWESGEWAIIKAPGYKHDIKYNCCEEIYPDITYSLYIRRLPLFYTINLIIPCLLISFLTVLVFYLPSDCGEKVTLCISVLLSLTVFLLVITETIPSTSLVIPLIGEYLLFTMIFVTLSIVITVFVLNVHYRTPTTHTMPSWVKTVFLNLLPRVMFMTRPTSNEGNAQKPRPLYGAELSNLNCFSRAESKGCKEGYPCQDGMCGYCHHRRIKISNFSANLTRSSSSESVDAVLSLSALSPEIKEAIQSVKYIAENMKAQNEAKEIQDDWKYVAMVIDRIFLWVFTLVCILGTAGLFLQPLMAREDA
Neuronal acetylcholine receptor; alpha3/beta2, sequence (P17787 whole entry): as the sequence (P17787 whole entry) above
Neuronal acetylcholine receptor; alpha3/beta2, sequence (P32297 whole entry): as the sequence (P32297 whole entry) above
Neuronal acetylcholine receptor subunit alpha-7, sequence (P36544 whole entry): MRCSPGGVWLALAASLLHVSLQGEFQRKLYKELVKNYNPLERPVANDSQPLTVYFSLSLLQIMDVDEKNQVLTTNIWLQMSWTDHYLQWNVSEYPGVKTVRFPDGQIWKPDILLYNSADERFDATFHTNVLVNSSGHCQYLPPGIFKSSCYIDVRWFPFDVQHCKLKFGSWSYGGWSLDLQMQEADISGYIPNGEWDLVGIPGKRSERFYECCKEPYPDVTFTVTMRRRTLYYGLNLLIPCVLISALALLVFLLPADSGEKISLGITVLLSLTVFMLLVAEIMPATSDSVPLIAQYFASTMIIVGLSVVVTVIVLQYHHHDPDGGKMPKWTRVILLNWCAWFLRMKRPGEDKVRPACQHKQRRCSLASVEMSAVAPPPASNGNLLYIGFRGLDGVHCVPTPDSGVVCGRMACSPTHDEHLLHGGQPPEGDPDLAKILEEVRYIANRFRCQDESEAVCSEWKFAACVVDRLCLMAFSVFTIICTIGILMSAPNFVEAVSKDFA

For the compound `CCn1c(-c2cc(-c3c(F)cccc3Cl)no2)cnc1C1(F)CCNCC1`, the EC50 (as a rule, the concentration needed to bring the measured effect to its halfway point) in [1] worked out at 3 nM. Also, the efflux ratio (commonly a quotient of directional permeabilities that is used to spot active efflux) in the series on MDR1 amounted to 1. Further, the Efficacy in series [2] came out at 74%. For the same compound, the concentration at 1 h was found to be 29 nM in series [3], 600 nM in [4] and 6500 nM in [5].
Regarding `CCn1c(-c2cc(-c3c(F)cccc3Cl)no2)cnc1C1CCNCC1`, the 50% effective concentration (EC50) in series [1] was determined as 3 nM. The efflux ratio in the series with MDR1 is over 10. Further, in series [2], the Efficacy was 87%.
For `Clc1ccccc1-c1cc(-c2cnn(C3CCNCC3)c2)on1`, the values for the EC50 in series [1], in series [6] and in series [7] were 120 nM, over 100000 nM and over 100000 nM, respectively. Moreover, the Efficacy in series [2] is 38%.
Turning to `Fc1ccc(-c2cc(-c3cnn(C4CCNCC4)c3)on2)c(Cl)c1`, in series [1], the EC50 came to 220 nM. For the same compound, the Efficacy in series [2] stood at 56%.
With `Cn1c(-c2cc(-c3c(F)cccc3Cl)no2)cnc1C1(F)CCNCC1`, in series [1], the EC50 came to 34 nM. Moreover, the efflux ratio with MDR1 turned out to be 1. For the same compound, the Efficacy in [2] is 68%.
As to `Clc1cccc(Cl)c1-c1cc(-c2cnn(C3CCNCC3)c2)on1`, the EC50 in [1] stood at 410 nM. The Efficacy in series [2] worked out at 73%.
Take `Fc1cccc(Cl)c1-c1cc(-c2cnn(C3CCNCC3)c2)on1`: the EC50 in series [1] turned out to be 48 nM. In [2], the Efficacy was 60%.
For `c1ccc(-c2cc(-c3cnn(C4CCNCC4)c3)on2)cc1`, the EC50 in series [1] is over 100000 nM.
For `Clc1cnccc1-c1cc(-c2cnn(C3CCNCC3)c2)on1`, in series [1], the EC50 amounted to 200 nM. In [2], the Efficacy amounted to 50%.
In the case of `Cc1c(-c2cc(-c3ccccc3)no2)cnn1C1CCNCC1`, the half-maximal effective concentration (EC50) in series [1] worked out at 1200 nM. Besides, the Efficacy in series [2] was 31%.
Regarding `Fc1cccc(-c2cc(-c3cnn(C4CCNCC4)c3)on2)c1Cl`, in [1], the EC50 amounted to 230 nM. Also, the Efficacy in series [2] was determined as 47%.
As for `Fc1ccc(Cl)c(-c2cc(-c3cnn(C4CCNCC4)c3)on2)c1`, the EC50 in [1] came to 270 nM. The Efficacy in series [2] was 29%.
As for `Cc1c(-c2cc(-c3c(F)cccc3Cl)no2)cnn1C1CCNCC1`, in [1], the EC50 was 6 nM. Further, in series [2], the Efficacy came to 66%.
For `Clc1ccccc1-c1cc(-c2cnc(C3CCNCC3)s2)on1`, in series [1], the EC50 was found to be 33 nM. The Efficacy in [2] is 63%. Besides, the figures for the concentration at 1 h in [3], in [4] and in series [5] were 21 nM, 300 nM and 8500 nM, respectively.
`c1nn(C2CCNCC2)cc1-c1cc(C2CCCCC2)no1`: the EC50 in [1] turned out to be 4600 nM. Besides, in series [2], the Efficacy is 16%.
With `Clc1sccc1-c1cc(-c2cnn(C3CCNCC3)c2)on1`, in [1], the concentration giving a half-maximal response (EC50) was found to be 130 nM. For the same compound, the Efficacy in series [2] is 42%.
Turning to `CN(Cc1cc(-c2ccccc2Cl)no1)C(=O)C1CCNCC1`, the concentration for a half-maximal effect (EC50) in series [1] was 350 nM; in series [6] it was over 100000 nM; in series [7], over 100000 nM. For the same compound, the Efficacy in [2] worked out at 41%.
`Cn1c(-c2cc(-c3c(F)cccc3Cl)no2)cnc1C1CCNCC1`: in [1], the EC50 was determined as 12 nM. Also, in the series with MDR1, the efflux ratio is over 10. Also, the Efficacy in series [2] is 71%.
In the case of `Cc1cc(-c2cnn(C3CCNCC3)c2)on1`, the EC50 in [1] turned out to be 1300 nM. In addition, the Efficacy in series [2] was 19%.
`Cc1c(-c2cc(-c3ccccc3Cl)no2)cnn1C1CCNCC1`: the 50% effective concentration (EC50) in series [1] is 18 nM; in series [9], over 100000 nM; in series [11], 20 nM. For the same compound, the Efficacy in series [2] was determined as 71%. The outcome in [8] was Active. In addition, the concentration at 1 h amounted to 130 nM in series [3], 610 nM in [4] and 5200 nM in series [5]. Besides, the result in series [10] was inactive.
